Results collected from several papers.
Compare with care: the assays were run in different laboratories.
Target: Tyrosine-protein kinase CSK (CSK, Homo sapiens, UniProt P41240)

SMILES	observed	mode	method	concentration	setting	quantity	value
COc1ccc2oc(-c3ccc4nc(N)oc4c3)c/c(=N\c3ccccc3NC(=O)CCN)c2c1	cell-free assay	–	–	1 µM	–	remaining signal	119%
C1=C/COCc2cc(ccc2OCCN2CCCC2)Nc2nccc(n2)-c2cccc(c2)COC/1	cell-free assay	–	–	0.1 µM	–	remaining signal	88%
CN1CCN(C(=O)c2ccc(NC(=O)Nc3ccc(N(C)c4ccnc(Nc5ccc(CS(C)(=O)=O)cc5)n4)cc3)cc2)CC1	binding	–	competition with immobilised ligand	1 µM	–	remaining binding	62%
C#Cc1cc(-c2cc(Nc3nc(N[C@@H](C)c4ccc(F)cn4)ncc3Cl)n[nH]2)ccc1C=O	enzyme activity	inhibitor	–	0.2 µM	–	inhibition	14%
CC#CC(=O)N1CCC[C@H]1c1nc(-c2ccc(C(=O)Nc3ccccn3)cc2)c2c(N)nccn12	enzyme activity	inhibitor	–	1 µM	–	inhibition	32%
Cc1cc(O)c(-c2ccc([C@@H](C)CN(C)C)cc2)c2c1[nH]c(=O)c1sccc12	enzyme activity	inhibitor	–	0.1 µM	lysate	inhibition	2.59%
Cc1ccc(NC(=O)c2ccnc(C(F)(F)F)c2)cc1-c1cc(OCCO)nc(N2CCOCC2)c1	binding	–	competition with immobilised ligand	1 µM	–	remaining binding	95%
CO[C@@H]1[C@H](N(C)C(=O)c2ccccc2)C[C@H]2O[C@]1(C)n1c3ccccc3c3c4c(c5c6ccccc6n2c5c31)C(=O)NC4	enzyme activity	inhibitor	–	1 µM	–	inhibition	0%
CCCCC(=O)Nc1ccc(-c2ccc3ncn(CCC)c(=O)c3c2)cn1	binding	–	competition with immobilised ligand	0.5 µM	–	remaining binding	94%
